Test results: ChEMBL document CHEMBL4715707, “Allosteric Indole Amide Inhibitors of p97: Identification of a Novel Probe of the Ubiquitin Pathway” (ACS Med Chem Lett, 2016)
≈ marks a conversion by molar mass, not a printed value. Values belong to the compound of their own block, whether it stands above or below them. Calls of active or inactive are those of the source. The calls are words filed in the database; no cut-off is given here.

Tests used:
[1] = biological target: T1, Transitional endoplasmic reticulum ATPase (Homo sapiens, UniProt P55072); test: Inhibition of recombinant human full length Avi-tagged p97 (1 to 806 residues) expressed in Escherichia coli Rosetta 2(DE3) using 100 uM ATP as substrate incubated for 90 mins by ADP-glo assay
In short: (§1)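 ADP-Glo luminescent detection of ADP formed by wild-type p97 ATPase. Enzyme was 20 nM WT p97 (indole amide series) or 10 nM (pyridine indole amide series), with ATP at 20 or 100 μM. n is the number of independent replicates, each run in duplicate or triplicate.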
Target sequence in this assay (P55072 whole entry, the tested form may be a part): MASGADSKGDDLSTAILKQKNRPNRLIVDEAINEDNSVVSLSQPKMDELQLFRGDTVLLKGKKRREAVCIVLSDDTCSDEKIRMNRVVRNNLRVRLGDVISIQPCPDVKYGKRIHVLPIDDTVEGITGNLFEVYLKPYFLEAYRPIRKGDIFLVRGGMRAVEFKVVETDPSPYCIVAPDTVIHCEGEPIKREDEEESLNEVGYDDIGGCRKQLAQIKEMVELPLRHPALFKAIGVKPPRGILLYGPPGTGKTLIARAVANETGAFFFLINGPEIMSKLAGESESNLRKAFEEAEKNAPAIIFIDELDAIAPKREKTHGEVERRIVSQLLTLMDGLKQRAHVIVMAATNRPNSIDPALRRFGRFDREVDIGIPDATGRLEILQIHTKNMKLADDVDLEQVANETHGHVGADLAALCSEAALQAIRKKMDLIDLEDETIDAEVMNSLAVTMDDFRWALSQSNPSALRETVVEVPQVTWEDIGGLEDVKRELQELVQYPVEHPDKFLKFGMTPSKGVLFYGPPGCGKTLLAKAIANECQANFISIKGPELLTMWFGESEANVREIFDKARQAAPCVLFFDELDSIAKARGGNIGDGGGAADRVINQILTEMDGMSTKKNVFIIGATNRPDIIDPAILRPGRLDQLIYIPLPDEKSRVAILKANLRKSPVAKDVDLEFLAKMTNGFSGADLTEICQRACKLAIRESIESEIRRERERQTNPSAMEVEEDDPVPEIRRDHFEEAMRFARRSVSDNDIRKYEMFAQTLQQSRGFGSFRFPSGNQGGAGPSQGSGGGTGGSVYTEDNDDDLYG

[2] = Aqueous solubility of compound at pH 7; format: physicochemical; conditions: buffer
In short: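 Aqueous solubility determined in PBS at pH 7.4.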

[3] = Metabolic stability in human microsomes assessed as half life; format: ADME, Microsome
[4] = Apparent permeability across apical to basolateral side in MDCK cells; format: ADME, cell-based, Canis lupus familiaris; conditions: dog
In short: (§2)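 Bidirectional permeability measured across MDCK cell monolayers, reported as apparent permeability (Papp) in cm/s for each direction.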

[5] = Metabolic stability in mouse microsomes assessed as half life; format: ADME, Microsome
[6] = biological target: T1, Transitional endoplasmic reticulum ATPase; test: Uncompetitive inhibition of recombinant human full length Avi-tagged p97 (1 to 806 residues) expressed in Escherichia coli Rosetta 2(DE3) using 20 uM ATP as substrate incubated for 90 mins by ADP-glo assay based Michaelis-Menten plot analysis
In short: (§3)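 ATP-dependence of inhibition assessed by determining IC50 at three ATP levels (5, 20 and 100 μM) in the ADP-Glo p97 ATPase assay. Inhibition mode was assigned from the shift in IC50 with increasing ATP.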
Target sequence in this assay (P55072 whole entry, the tested form may be a part): as above

[7] = biological target: T1, Transitional endoplasmic reticulum ATPase; test: Competitive inhibition of recombinant human full length Avi-tagged p97 (1 to 806 residues) expressed in Escherichia coli Rosetta 2(DE3) using 20 uM ATP as substrate incubated for 90 mins by ADP-glo assay based Michaelis-Menten plot analysis
Target sequence in this assay (P55072 whole entry, the tested form may be a part): as above

[8] = biological target: T1, Transitional endoplasmic reticulum ATPase; test: Inhibition of recombinant human full length Avi-tagged p97 (1 to 806 residues) expressed in Escherichia coli Rosetta 2(DE3) using 20 uM ATP as substrate incubated for 90 mins by ADP-glo assay; in short: as §1
Target sequence in this assay (P55072 whole entry, the tested form may be a part): as above

[9] = Apparent permeability across basolateral to apical side in MDCK cells; format: ADME, cell-based, Canis lupus familiaris; conditions: dog; in short: as §2
[10] = biological target: T1, Transitional endoplasmic reticulum ATPase; test: Binding affinity to recombinant human full length C-terminal Avi-tagged p97 D2 domain (461 to 806 residues) expressed in Escherichia coli Rosetta 2(DE3) assessed as binding constant by SPR analysis
Target sequence in this assay (P55072 2-806 limits assumed): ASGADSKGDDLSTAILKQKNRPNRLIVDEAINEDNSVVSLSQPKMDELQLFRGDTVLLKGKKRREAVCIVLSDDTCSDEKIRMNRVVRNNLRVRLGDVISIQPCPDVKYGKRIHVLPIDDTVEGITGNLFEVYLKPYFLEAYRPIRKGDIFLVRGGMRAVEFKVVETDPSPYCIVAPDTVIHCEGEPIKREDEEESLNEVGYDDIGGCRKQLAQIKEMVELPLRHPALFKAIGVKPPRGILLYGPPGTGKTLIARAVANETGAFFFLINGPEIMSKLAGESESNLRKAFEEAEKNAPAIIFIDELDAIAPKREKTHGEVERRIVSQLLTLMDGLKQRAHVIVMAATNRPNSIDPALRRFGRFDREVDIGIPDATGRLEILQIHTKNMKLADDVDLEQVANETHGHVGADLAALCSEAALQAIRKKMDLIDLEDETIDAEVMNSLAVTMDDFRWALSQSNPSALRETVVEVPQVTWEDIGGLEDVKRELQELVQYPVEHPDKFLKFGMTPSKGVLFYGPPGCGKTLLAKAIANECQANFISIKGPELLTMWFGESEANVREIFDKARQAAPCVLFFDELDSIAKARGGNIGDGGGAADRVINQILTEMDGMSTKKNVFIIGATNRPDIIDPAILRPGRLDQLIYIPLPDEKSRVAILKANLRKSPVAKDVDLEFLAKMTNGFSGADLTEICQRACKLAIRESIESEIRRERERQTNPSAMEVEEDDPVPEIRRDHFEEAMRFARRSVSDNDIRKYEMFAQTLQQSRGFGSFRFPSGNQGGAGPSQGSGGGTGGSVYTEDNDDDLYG

[11] = biological target: T1, Transitional endoplasmic reticulum ATPase; test: Binding affinity to recombinant human full length Avi-tagged p97 (1 to 806 residues) expressed in Escherichia coli Rosetta 2(DE3) assessed as binding constant by SPR analysis
Target sequence in this assay (P55072 2-806 limits assumed): as above

[12] = biological target: T1, Transitional endoplasmic reticulum ATPase; test: Binding affinity to recombinant human full length N-terminal Avi-tagged p97 ND1 domain (1 to 458 residues) expressed in Escherichia coli Rosetta 2(DE3) assessed as binding constant by SPR analysis
Target sequence in this assay (P55072 2-806 limits assumed): as above

[13] = biological target: T1, Transitional endoplasmic reticulum ATPase; test: Inhibition of recombinant human full length Avi-tagged p97 (1 to 806 residues) expressed in Escherichia coli Rosetta 2(DE3) using 5 uM ATP as substrate incubated for 90 mins by ADP-glo assay; in short: as §3
Target sequence in this assay (P55072 whole entry, the tested form may be a part): as the sequence (P55072 whole entry, the tested form may be a part) above

solubility [2]: 330 µM (≈ 87.9 µg/mL)
half-life [3]: > 60 min
Papp A→B [4]: 71 ×10⁻⁶ cm/s
half-life [5]: 5 min
Ki [6]: 0.74 µM
Ki [7]: 3.5 µM
IC50 [1]: 0.5 µM
IC50 [8]: 2.6 µM
Papp B→A [9]: 46 ×10⁻⁶ cm/s
SMILES: Cc1cc2cc(NC(=O)c3cccnc3N)ccc2[nH]1

IC50 [8]: > 50 µM
SMILES: Cc1[nH]c2ccc(NC(=O)c3nccnc3N)cc2c1C

IC50 [1]: 13 µM
SMILES: CCc1cc2cc(NC(=O)c3nccnc3N)ccc2[nH]1

Continued, compound first:

SMILES: Cc1cc2cc(NC(=O)c3nccnc3N)ccc2n1C
IC50 [1]: > 50 µM

SMILES: Cc1cc2cc(NC(=O)c3ncccc3N)ccc2[nH]1
IC50 [8]: > 50 µM

SMILES: Cc1cc2cc(NC(=O)c3nccnc3N)ccc2[nH]1
solubility [2]: 56 µM (≈ 15 µg/mL)
Activity [10]: Active
Kdiss [11]: 9.1 µM
IC50 [1]: 3.5 µM
IC50 [8]: 11.5 µM
Activity [12]: inactive
IC50 [13]: 26 µM

SMILES: Nc1nccnc1C(=O)Nc1ccc2[nH]ccc2c1
IC50 [8]: > 50 µM

SMILES: Cc1cc2cc(NC(=O)c3cnccn3)ccc2[nH]1
IC50 [8]: > 50 µM
